3 compounds from ChEMBL document CHEMBL1649455, “Antimicrobial susceptibility and mechanisms of resistance in Shigella and Salmonella isolates from children under five years of age with diarrhea in rural Mozambique” (2009) can be followed below.

In assay [1] the test system is Shigella flexneri. Description: Antimicrobial activity against Shigella flexneri harboring carb-like gene assessed as resistant isolates by disk diffusion method. It is filed as functional. In short, it runs like this: (§1)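 Resistance genes were sought by PCR in isolates fully resistant to the matching antibiotic. One colony was boiled 10 min in water to make template. PCR used […] each primer, 0.4 mM dNTPs and Taq, for 30 cycles of 94°C 1 min, primer-specific annealing 1 min and 72°C 1 min, then 72°C for 10 min. Products were run on 1.5% agarose gels with ethidium bromide.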
For orientation: In agar diffusion tests the substance spreads into inoculated agar from a disc or well.

Assay [2] deals with Shigella flexneri. Description: Antimicrobial activity against Shigella flexneri harboring oxa-1-like gene assessed as resistant isolates by disk diffusion method. It counts as functional. In short, it runs like this: as §1
Assay [3] relates to Salmonella sp. Description: Antimicrobial activity against Salmonella spp. harboring carb-like gene assessed as resistant isolates by disk diffusion method. It counts as functional. In short, it runs like this: as §1
The nature of assay [4]: Antimicrobial activity against Salmonella enterica serovar Virchow assessed as resistant isolates by disk diffusion method. It counts as functional, Salmonella enterica subsp. enterica serovar Virchow. In short, it runs like this:
(§2)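 Isolates came from rectal swabs of children under five seen at MDH between July 2001 and July 2003. There were 109 Shigella and 40 Salmonella. Swabs were cultured on MacConkey, Salmonella-Shigella and XLD agars. Identity was confirmed biochemically and by API-20E. Shigella serogroups were assigned by slide agglutination. Salmonella serotypes were assigned with somatic and flagellar antisera.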

Assay [5] has as its system Shigella flexneri. Description: Antimicrobial activity against Shigella flexneri harboring oxa-2-like gene assessed as resistant isolates by disk diffusion method. It counts as functional. In a few lines: as §1
In assay [6] the test system is Salmonella sp. Description: Antimicrobial activity against Salmonella spp. harboring oxa-5-like gene assessed as resistant isolates by disk diffusion method. It counts as functional. In a few lines:
as §1

Assay [7] concerns Shigella flexneri. Description: Antimicrobial activity against Shigella flexneri harboring tem-like gene assessed as resistant isolates by disk diffusion method. It counts as functional.
The subject of assay [8] is Salmonella typhimurium. Description: Antimicrobial activity against Salmonella enterica serovar Typhimurium assessed as resistant isolates by disk diffusion method. It counts as functional, Salmonella enterica subsp. enterica serovar Typhimurium. In short, it runs like this: as §2
Assay [9] relates to Salmonella sp. Description: Antimicrobial activity against Salmonella spp. harboring oxa-2-like gene assessed as resistant isolates by disk diffusion method. It counts as functional.
In assay [10] the test system is Shigella flexneri. Description: Antimicrobial activity against Shigella flexneri harboring oxa-5-like gene assessed as resistant isolates by disk diffusion method. It counts as functional. In a few lines: as §1
Assay [11] deals with Shigella sonnei. Description: Antimicrobial activity against Shigella sonnei assessed as resistant isolates by disk diffusion method. It is filed as functional. In short, it runs like this: as §2
The test system of assay [12] is Salmonella sp. Description: Antimicrobial activity against Salmonella spp. harboring tem-like gene assessed as resistant isolates by disk diffusion method. It is filed as functional.
Assay [13] can be described thus: Antimicrobial activity against Salmonella enterica serovar Infantis assessed as resistant isolates by disk diffusion method. It is filed as functional, Salmonella enterica subsp. enterica serovar Infantis. In short, it runs like this: as §2
The test system of assay [14] is Shigella flexneri. Description: Antimicrobial activity against Shigella flexneri assessed as resistant isolates by disk diffusion method. It is filed as functional. In short, it runs like this: as §2
The test system of assay [15] is Salmonella sp. Description: Antimicrobial activity against Salmonella spp. harboring shv-like gene assessed as resistant isolates by disk diffusion method. It counts as functional. In short, it runs like this: as §1
The test system of assay [16] is Salmonella enterica. Description: Antimicrobial activity against Salmonella enterica clinical isolates assessed as resistant isolates by disk diffusion method. It is filed as functional. In a few lines: as §2
Assay [17] deals with Shigella flexneri. Description: Antimicrobial activity against Shigella flexneri harboring shv-like gene assessed as resistant isolates by disk diffusion method. It counts as functional.
Assay [18] relates to Salmonella sp. Description: Antimicrobial activity against Salmonella spp. harboring oxa-1-like gene assessed as resistant isolates by disk diffusion method. It is filed as functional. In short, it runs like this: as §1
The subject of assay [19] is Shigella flexneri. Description: Antimicrobial activity against Shigella flexneri harboring CAT gene assessed as resistant isolates by disk diffusion method. It is filed as functional.
Assay [20] concerns Shigella flexneri. Description: Antimicrobial activity against Shigella flexneri harboring cmlA-like gene assessed as resistant isolates by disk diffusion method. It counts as functional.
Assay [21] has as its system Shigella flexneri. Description: Antimicrobial activity against Shigella flexneri harboring floR-like gene assessed as resistant isolates by disk diffusion method. It counts as functional. In a few lines:
as §1

Assay [22] deals with Salmonella sp. Description: Antimicrobial activity against Salmonella spp. harboring CAT gene assessed as resistant isolates by disk diffusion method. It counts as functional.
Assay [23] has as its system Salmonella sp. Description: Antimicrobial activity against Salmonella spp. harboring cmlA-like gene assessed as resistant isolates by disk diffusion method. It is filed as functional.
The subject of assay [24] is Salmonella sp. Description: Antimicrobial activity against Salmonella spp. harboring floR-like gene assessed as resistant isolates by disk diffusion method. It is filed as functional.
Assay [25] concerns Shigella sonnei. Description: Antimicrobial activity against Shigella sonnei harboring tetB gene assessed as resistant isolates by disk diffusion method. It is filed as functional. In short, it runs like this:
as §1

The test system of assay [26] is Shigella flexneri. Description: Antimicrobial activity against Shigella flexneri harboring tetB gene assessed as resistant isolates by disk diffusion method. It is filed as functional.
In assay [27] the test system is Shigella flexneri. Description: Antimicrobial activity against Shigella flexneri harboring tetA gene assessed as resistant isolates by disk diffusion method. It counts as functional.
Assay [28] has as its system Salmonella sp. Description: Antimicrobial activity against Salmonella spp. harboring tetA gene assessed as resistant isolates by disk diffusion method. It is filed as functional.
The subject of assay [29] is Shigella flexneri. Description: Antimicrobial activity against Shigella flexneri harboring tetG gene assessed as resistant isolates by disk diffusion method. It counts as functional. In a few lines: as §1
Assay [30] has as its system Shigella sonnei. Description: Antimicrobial activity against Shigella sonnei harboring tetA gene assessed as resistant isolates by disk diffusion method. It is filed as functional.
In assay [31] the test system is Salmonella sp. Description: Antimicrobial activity against Salmonella spp. harboring tetB gene assessed as resistant isolates by disk diffusion method. It is filed as functional.
Assay [32] concerns Salmonella sp. Description: Antimicrobial activity against Salmonella spp. harboring tetG gene assessed as resistant isolates by disk diffusion method. It counts as functional.
For assay [33], the system named is Shigella sonnei. Description: Antimicrobial activity against Shigella sonnei harboring tetG gene assessed as resistant isolates by disk diffusion method. It counts as functional. In a few lines: as §1

As for `CC1(C)S[C@@H]2[C@H](NC(=O)[C@H](N)c3ccccc3)C(=O)N2[C@H]1C(=O)O` [AMPICILLIN], the Activity in [1] was 0%; in [2], 90%; in assay [3] it was 0%; in assay [4], 0%; in assay [5], 5%; in assay [6] it was 20%. The Activity in [7] is listed as 5%; in assay [8], 67%; in assay [9] it was 0%; in assay [10] it was 2%; in assay [11], 0%; in assay [12], 70%. In addition, the Activity stood at 0% in [13]; 66% in assay [14]; 0% in [15]; 25% in assay [16]; 2% in [17]; 0% in assay [18].
Consider `O=C(N[C@H](CO)[C@H](O)c1ccc([N+](=O)[O-])cc1)C(Cl)Cl` [CHLORAMPHENICOL], for which the Activity was 89% in assay [19]; 2% in assay [20]; 0% in [4]; 22% in [8]; 0% in assay [11]; 0% in [13]. The Activity in [14] was 61%; in [21] it was 0%; in assay [22], 67%; in [16], 25%; in assay [23], 33%; in assay [24], 83%.
For the compound `CN(C)[C@@H]1C(O)=C(C(N)=O)C(=O)[C@@]2(O)C(O)=C3C(=O)c4c(O)cccc4[C@@](C)(O)[C@H]3C[C@@H]12` [TETRACYCLINE], the Activity in [25] was determined as 0%; in [26], 98%; in assay [4] it was 0%; in [27] it was 2%; in [28], 33%; in assay [8] it was 0%. The Activity in assay [11] is 93%; in [29] it was 22%; in [30], 71%; in [13] it was 0%; in [31], 0%; in [14], 64%. Besides, the Activity in assay [16] turned out to be 25%; in assay [32], 0%; in [33], 36%.
